Measurements taken from ChEMBL document CHEMBL3576810, “Pentacyclic antibiotics from a tidal mud flat-derived actinomycete” (J Nat Prod, 2015).
In brackets after ≈: the same amount, converted by molar mass. Activity calls are given as the source filed them. The rule behind the calls is not given here.

Columns and labels:
[1] = test system: Proteus hauseri; test: Antibacterial activity against Proteus hauseri NBRC 3851 incubated for 12 hrs at 37 degC; assay type: functional; details: NBRC 3851, 12 h
Method in brief: (§1)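 Bacteria grown overnight in LB broth at 37 °C, centrifuged and washed twice in sterile water. DMSO compound stocks serially 2-fold diluted in Plate Count Broth over 50 to 0.8 μg/mL. Inoculum 5 × 10^5 cfu/mL final, 12 h at 37 °C. MIC taken as lowest concentration with no visible growth. Ampicillin reference.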

[2] = test system: MDA-MB-231; test: Cytotoxicity against human MDA-MB-231 cells after 72 hrs by sulforhodamine B assay; assay type: functional, cell-based; details: MDA-MB-231, 72 h
Method in brief: (§2)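 Cells seeded at 3 × 10^4 cells/mL and exposed to a range of compound concentrations at 37 °C, 5% CO2, for 72 h. Fixed with 10% TCA for 1 h, stained with 0.4% SRB in 1% acetic acid, dye dissolved in 10 mM Tris pH 10.0. Survival expressed relative to solvent control; IC50 by nonlinear regression. Etoposide positive control.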

[3] = test system: A549; test: Cytotoxicity against human A549 cells after 72 hrs by sulforhodamine B assay; assay type: functional, cell-based; details: A549, 72 h; method in brief: as §2
[4] = test system: Kocuria rhizophila; test: Antibacterial activity against Kocuria rhizophila NBRC 12708 incubated for 12 hrs at 37 degC; assay type: functional; details: NBRC 12708, 12 h; method in brief: as §1
[5] = test system: Staphylococcus aureus; test: Antibacterial activity against Staphylococcus aureus ATCC 25923 incubated for 12 hrs at 37 degC; assay type: functional; details: ATCC 25923, 12 h; method in brief: as §1
[6] = test system: Bacillus subtilis; test: Antibacterial activity against Bacillus subtilis ATCC 6633 incubated for 12 hrs at 37 degC; assay type: functional; details: ATCC 6633, 12 h; method in brief: as §1
[7] = Inhibition of Staphylococcus aureus ATCC 6538p sortase A delta24 mutant using H2N-Abz-LPXTG-Dap(Dnp)-NH2 fluorescent substrate incubated for 1 hr by fluorescence based assay
Method in brief: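 Recombinant SrtAΔ24 (24 μg), srtA gene from S. aureus ATCC 6538p. Buffer 50 mM Tris-HCl, 150 mM NaCl, pH 7.5, 5 mM CaCl2, with 1 μg Abz-LPXTG-Dap(Dnp) peptide, 1 mM pentaglycine and compound at several concentrations (0.5% DMSO final). 1 h at 37 °C. Fluorescence read at excitation 317 nm, emission 420 nm. p-Hydroxymercuribenzoic acid positive control.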

[8] = Cytotoxicity against human SKHEP1 cells after 72 hrs by sulforhodamine B assay; assay type: functional, cell-based; details: SK-HEP1, 72 h; method in brief: as §2
[9] = test system: K562; test: Cytotoxicity against human K562 cells after 72 hrs by sulforhodamine B assay; assay type: functional, cell-based; details: K562, 72 h; method in brief: as §2
[10] = Cytotoxicity against human SNU638 cells after 72 hrs by sulforhodamine B assay; assay type: functional, cell-based; details: SNU-638, 72 h; method in brief: as §2
[11] = test system: HCT-116; test: Cytotoxicity against human HCT116 cells after 72 hrs by sulforhodamine B assay; assay type: functional, cell-based; details: HCT-116, 72 h; method in brief: as §2
[12] = test system: Aspergillus fumigatus; test: Antifungal activity against Aspergillus fumigatus HIC 6094; assay type: functional
Method in brief: (§3)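 Fungi grown on potato dextrose agar for 2 weeks at 28 °C. Spores harvested, washed twice and suspended at 5 × 10^5 spores/mL, then diluted into potato dextrose broth (5 × 10^4 cells/mL) with test compound in DMSO (0.5% final). DMSO solvent control; amphotericin B positive control.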

[13] = test system: Salmonella enterica; test: Antibacterial activity against Salmonella enterica ATCC 14028 incubated for 12 hrs at 37 degC; assay type: functional; details: ATCC 14028, 12 h; method in brief: as §1
[14] = test system: Candida albicans; test: Antifungal activity against Candida albicans ATCC 10231; assay type: functional
Method in brief: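 C. albicans grown in YPD medium for 48 h at 28 °C, centrifuged and washed twice with sterile water. Cells (5 × 10^4 cells/mL) in potato dextrose broth with test compound in DMSO (0.5% final). DMSO solvent control; amphotericin B positive control.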

[15] = test system: Trichophyton rubrum; test: Antifungal activity against Trichophyton rubrum NBRC 9185; assay type: functional, organism-based; method in brief: as §3
[16] = test system: Trichophyton mentagrophytes; test: Antifungal activity against Trichophyton mentagrophytes IFM 40996; assay type: functional, organism-based; method in brief: as §3

With `COc1ccc2oc3c(O)c4c(c(O)c3c(=O)c2c1O)-c1c(cc(CC(C)=O)c(C(=O)N[C@@](C)(CO)C(=O)O)c1O)CC4` the MIC [1] was 21.1 µM, the IC50 [2] was 1.2 µM and the IC50 [3] was 1.7 µM. It also gave an MIC [4] of 10.5 µM, an MIC [5] of 10.5 µM and an MIC [6] of 0.7 µM. The IC50 [7] was 43.2 µM, the IC50 [8] was 1.9 µM and the IC50 [9] was over 100 µM. The IC50 [10] was 0.8 µM, the IC50 [11] was 0.9 µM and the MIC [12] was 84.3 µM (≈ 50 µg/mL). For the same compound, the MIC [13] was 0.7 µM and the MIC [14] was 21.1 µM (≈ 12.5 µg/mL).

`CC(=O)Cc1cc(O)c2c(c1)CCc1c-2cc2c(c1O)C(=O)c1c(O)cc(O)cc1C2=O` gave an MIC [1] of over 100 mg/L, an IC50 [2] of over 100 µM and an IC50 [3] of over 100 µM. The MIC [4] was over 100 mg/L, the MIC [15] was “inactive” and the MIC [5] was over 100 mg/L. It also gave an MIC [6] of over 100 mg/L, an IC50 [8] of over 100 µM and an IC50 [9] of 18.3 µM. For the same compound, the IC50 [10] was over 100 µM, the MIC [16] was “inactive” and the IC50 [11] was over 100 µM. For the same compound, the MIC [12] was “inactive”, the MIC [13] was over 100 mg/L and the MIC [14] was “inactive”.

`CC1(C)S[C@@H]2[C@H](NC(=O)[C@H](N)c3ccccc3)C(=O)N2[C@H]1C(=O)O` [AMPICILLIN] showed an MIC [1] of under 0.6 µM, an MIC [4] of 0.6 µM and an MIC [5] of 4.5 µM. The MIC [6] was 1.1 µM and the MIC [13] was 4.5 µM.

In the case of Para-Hydroxymercuribenzoic acid, the IC50 [7] is reported as 104 µM.

`COc1cc([C@@H]2c3cc4c(cc3[C@@H](O[C@@H]3O[C@@H]5CO[C@@H](C)O[C@H]5[C@H](O)[C@H]3O)[C@H]3COC(=O)[C@H]23)OCO4)cc(OC)c1O` [ETOPOSIDE] showed an IC50 [2] of 10.6 µM, an IC50 [3] of 0.8 µM and an IC50 [8] of 1.1 µM. It also gave an IC50 [9] of 3.1 µM, an IC50 [10] of 0.5 µM and an IC50 [11] of 1.9 µM.
